The record followed here is ChEMBL document CHEMBL4041534, “Treatment of Sepsis Pathogenesis with High Mobility Group Box Protein 1-Regulating Anti-inflammatory Agents” (J Med Chem, 2017).

For data set [1], the target named is MAP kinase p38 (Mus musculus) (UniProt P47811+O08911+Q9WUI1+Q9Z1B7). Briefly: Inhibition of MAPK p38 phosphorylation at Thr180/Tyr182 resdiues in LPS-stimulated mouse RAW264.7 cells at 20 uM pretreated followed by LPS-induction by Western blot analysis. Put shortly:
(§1)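 Raw264.7 cells were pretreated with 20 μM compound, then stimulated with 100 ng/mL LPS, with DMSO as control. Lysates in RIPA buffer with protease and phosphatase inhibitors were normalized by BCA and run on SDS-PAGE/Western blot for phospho-p38, JNK and ERK, with GAPDH as loading control. Detection by ECL, and band intensities were quantified. At least three independent experiments.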
(Immunoblotting shows a protein as a band on a membrane.)

The species entered for data set [2] is Mus musculus. Nature of the data set: Inhibition of ERK phosphorylation in LPS-stimulated mouse RAW264.7 cells at 20 uM pretreated followed by LPS-induction by Western blot analysis. Put shortly:
as §1

A short description of data set [3]: Half life in ICR mouse at 10 mg/kg, ip by LC/MS/MS method. The data set is classed as ADME, organism-based. The settings on record: in vivo.
Data set [4] in a line: Cytotoxicity against mouse RAW264.7 cells assessed as cell viability at 10 uM in presence of LPS measured after 24 hrs by WST assay relative to control. The note with it: read-out: Activity. Format: cell-based. Put shortly: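 Raw264.7 cells, seeded 1 day earlier, were washed into serum-free DMEM and given 100 ng/mL LPS plus compound (10 μM) for 24 h. After the supernatant was removed, wells were refilled with 10% FBS DMEM and WST reagent was added for 20 min at 37 °C. Absorbance was read at 450 nm, and viability is relative to vehicle. At least three independent experiments.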

The species entered for data set [5] is Mus musculus. Nature of the data set: Inhibition of NF-kappaB p65 nuclear translocation in LPS-stimulated mouse RAW264.7 cells at 20 uM pretreated followed by LPS-induction by Hoechst 33342/TRITC staining based immunofluorescence microscopic method. Put shortly:
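NF-κB p65 immunofluorescence in Raw264.7 cells pretreated with 20 μM compound, then stimulated with 500 ng/mL LPS. Fixation was 4% paraformaldehyde, methanol permeabilization at −20 °C, and BSA blocking. Cells were stained with anti-p65 plus TRITC secondary and Hoechst 33342 nuclear stain, then imaged by deconvolution microscopy. At least three independent experiments.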

The target of data set [6] is T1, High mobility group protein B1 (Homo sapiens) (UniProt P09429).
T1 sequence (whole entry): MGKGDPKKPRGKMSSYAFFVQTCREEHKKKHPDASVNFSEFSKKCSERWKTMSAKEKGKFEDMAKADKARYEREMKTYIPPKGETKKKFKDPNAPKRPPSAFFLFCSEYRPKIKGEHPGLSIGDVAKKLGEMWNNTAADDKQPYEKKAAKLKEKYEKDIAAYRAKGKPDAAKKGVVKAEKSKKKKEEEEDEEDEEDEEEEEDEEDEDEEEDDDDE
Briefly: Inhibition of ICM-BP binding to recombinant human HMGB1 assessed as reduction in Cy5-azide incorporation pretreated for 60 mins followed by ICM-BP addition for 20 mins and subsequent UV light irradiation for 5 mins by fluorescence assay. Put shortly:
(§2)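 Purified HMGB1 (1 μg in water) was pretreated with competitor for 60 min, with DMSO held at 0.8% final. ICM-BP (5 μM) was then added for 20 min, followed by 365 nm UV for 5 min on ice. Cy5-azide was attached by click reaction, then samples were run on 12.5% SDS-PAGE and in-gel fluorescence scanned. Competitor was dosed in a graded series.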

Data set [7] addresses T2, High mobility group protein B1 (Mus musculus) (UniProt P63158).
T2 sequence (whole entry): T1 sequence (whole entry) with E189D, D202E
Nature of the data set: Inhibition of HMGB1 translocation from nucleus to cytosol in LPS-stimulated mouse RAW264.7 cells assessed as inhibition of NO release at 10 uM measured after 24 hrs by Griess assay relative to control. Put shortly: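 Raw264.7 cells, seeded 1 day earlier, were moved to serum-free DMEM and exposed to 100 ng/mL LPS with 10 μM compound for 24 h. Supernatant NO was measured with Griess reagent (sulfanilamide/N-(1-naphthyl)ethylenediamine/phosphoric acid) at room temperature, absorbance 548 nm. Inhibition was set against LPS+DMSO wells, blank-corrected, with four control wells. At least three independent experiments.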
(In general: The Griess reaction detects nitrite, a stable product of nitric oxide.)

For data set [8], the target named is T2, High mobility group protein B1 (Mus musculus). Briefly: Inhibition of HMGB1 nuclear translocation in LPS-stimulated mouse RAW264.7 cells assessed as inhibition of IL-6 production at 10 uM pretreated for 1 hr followed by LPS-induction by Western blot analysis. Put shortly: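 Raw264.7 cells were pretreated with 10 μM compound for 1 h, then given 100 ng/mL LPS. IL-6 released into the culture medium was detected by Western blot with ECL chemiluminescence, DMSO as control. At least three independent experiments.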

Data set [9] shares this target. Briefly: Inhibition of HMGB1 nuclear translocation in LPS-stimulated mouse RAW264.7 cells at 20 uM pretreated for 1 hr followed by LPS-induction measured after 2 hrs by Hoechst 33342/TRITC staining based immunofluorescence microscopic method. Put shortly: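 Raw264.7 cells on chambered coverglass were pretreated with 20 μM compound for 1 h, then given 500 ng/mL LPS for 2 h. Cells were fixed in 4% paraformaldehyde, permeabilized with methanol at −20 °C, blocked with 2% BSA, and stained with anti-HMGB1 plus TRITC secondary and Hoechst 33342. Imaged by deconvolution fluorescence microscopy. At least three independent experiments.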

The subject of data set [10] is Mus musculus. Nature of the data set: Anti-inflammatory activity in C57BL/6(B6) mouse model of CLP-induced sepsis assessed as decrease in serum IL-6 level at 10 mg/kg, ip administered daily for 21 days starting from 1 hr prior to CLP-induction by ELISA. Format: functional, organism-based. Put shortly: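 Serum IL-6 measured by sandwich ELISA. Blood was taken from CLP-induced C57BL/6 mice 24 h after surgery. Plates coated with anti-IL-6 mAb overnight at 4 °C and blocked with 1% BSA/PBS; serum incubated overnight at 4 °C. Detection used biotinylated anti-IL-6 and streptavidin-HRP, TMB development and absorbance at 450 nm. Run in triplicate, three independent repeats.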
On the technique in general: In an ELISA, binding on a coated surface is turned into a signal by an enzyme label.

Data set [11] is described as follows: Stability in mouse liver microsomes assessed as compound remaining preincubated for 5 mins followed by NADPH addition measured after 30 mins LC/MS/MS method. The note with it: read-out: Stability. Format: ADME, microsome. In short, it runs like this:
(§3)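 Compounds were incubated with human or mouse liver microsomes in 100 mM potassium phosphate, pH 7.4, at 37 °C for 5 min. NADPH regenerating solution was added, and the reaction was stopped at 30 min with ice-cold acetonitrile containing imipramine internal standard. Percent remaining was measured by LC/MS/MS. Mean ± SD, n = 3.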

Data set [12] addresses T2, High mobility group protein B1 (Mus musculus). Nature of the data set: Inhibition of HMGB1 translocation from nucleus to cytosol in LPS-stimulated mouse RAW264.7 cells assessed as inhibition of TNF-alpha production at 10 uM measured after 4 hrs by ELISA relative to control. In short, it runs like this: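 Raw264.7 cells in serum-free DMEM were treated with 100 ng/mL LPS and 10 μM compound (final). After 4 h, medium was diluted in 1% BSA/PBS and secreted TNF-α was quantified by ELISA against a standard curve of TNF-α protein. Inhibition is relative to control. At least three independent experiments.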

Data set [13] can be described thus: Stability in human liver microsomes assessed as compound remaining preincubated for 5 mins followed by NADPH addition measured after 30 mins LC/MS/MS method. The data set is classed as ADME, microsome. The note with it: read-out: Stability. Put shortly:
as §3

In data set [14] the test system is Mus musculus. Nature of the data set: Anti-inflammatory activity in C57BL/6(B6) mouse model of CLP-induced sepsis assessed as survival rate at 10 mg/kg, ip administered daily for 21 days starting from 1 hr prior to CLP-induction (reference value: 10 %). The data set is classed as functional.
Data set [15] in a line: Equilibrium aqueous solubility of the compound by microsol method. The data set is classed as physicochemical. Put shortly:
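Equilibrium aqueous solubility by the μsol method. Mean ± SD, n = 3.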

Data set [16] is filed under the species Mus musculus. Nature of the data set: Inhibition of JNK phosphorylation at Thr183/Tyr185 resdiues in LPS-stimulated mouse RAW264.7 cells at 20 uM pretreated followed by LPS-induction by Western blot analysis. Put shortly: as §1
Data set [17] deals with T1, High mobility group protein B1 (Homo sapiens). Nature of the data set: Inhibition of ICM-BP binding to recombinant human HMGB1 assessed as reduction in Cy5-azide incorporation at 1 to 20 uM pretreated for 60 mins followed by ICM-BP addition for 20 mins and subsequent UV light irradiation for 5 mins by fluorescence assay. Put shortly: as §2
For data set [18], the system named is Mus musculus. Nature of the data set: Anti-inflammatory activity in C57BL/6(B6) mouse model of CLP-induced sepsis assessed as increase in survival rate at 10 mg/kg, ip administered daily for 9 days starting from 1 hr prior to CLP-induction. Format: functional, organism-based. Put shortly: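 C57BL/6 mice from a specific pathogen-free facility underwent CLP. The cecum was ligated below the ileocecal valve 5.0 mm from the tip, punctured once with a 20-gauge needle and a little stool extruded, then the abdomen was closed. Mice received 10 mg/kg ip daily for 9 days and survival was followed against vehicle-treated mice.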

The test system of data set [19] is Mus musculus. Briefly: Anti-inflammatory activity in C57BL/6(B6) mouse model of CLP-induced sepsis assessed as decrease in serum IL-6 level at 10 mg/kg, ip administered daily for 9 days starting from 1 hr prior to CLP-induction by ELISA. The data set is classed as functional, organism-based.

Changes are numbered by the printed parent chain. Converted amounts (≈) assume the structure as drawn. The source made the active and inactive calls.

As usually defined, the inhibition is the share of the control response that was lost under treatment. What is called half-life is the time needed for the level to fall by half in the phase considered. Low values mean rapid decline, high ones slow decline. As usually defined, the solubility (thermodynamic) is solubility found after equilibrating the solid with the medium. On to `COc1cc(OC)cc(-n2c(=O)n3n(c2=O)C2C(=CC3)C(C)(C)Oc3cc(O)ccc32)c1` (stereo unspecified), for which the inhibition result (in data set [1]; in the data set listed under Mus musculus [2]; in the data set filed under Mus musculus [5]; in data set [8]; in [9]; in the data set filed under Mus musculus [16]) was “Active” each time. Besides, in data set [3], the half-life was 5 h. Moreover, the viability at 24 h, 10 µM in [4] turned out to be 121%. Moreover, the inhibition entry in data set [6] was “Dose-dependent effect”; in [7], 94%; in data set [12] it was 60%. For the same compound, the outcome with Mus musculus [10] was Active. The values for the remaining at 0.5 h in [11] and in data set [13] were 20.2% and 41.2%, respectively. Also, the survival at 10 mg/kg with Mus musculus [14] is 56%. In data set [15], this compound came in with a thermodynamic solubility of 65.1 µg/mL (≈ 149 µM).

With `Cn1c(=O)n2n(c1=O)C1C(=CC2)C(C)(C)Oc2cc(O)ccc21` (stereo unspecified), the viability at 24 h, 10 µM in data set [4] came to 114%. In addition, in [7], the inhibition came out at 45%. Moreover, the inhibition result in data set [17] is “inactive”.

Consider `CC(=O)c1ccc(-n2c(=O)n3n(c2=O)C2C(=CC3)C(C)(C)Oc3cc(O)ccc32)cc1` (stereo unspecified), for which the inhibition entry (in [1]; in the data set filed under Mus musculus [2]; in the data set listed under Mus musculus [5]; in data set [8]; in [9]; in the data set listed under Mus musculus [16]) was “Active” in each case. For the same compound, in data set [4], the viability at 24 h, 10 µM stood at 111%. The values for the inhibition result in [6], in data set [7] and in data set [12] were “Dose-dependent effect”, 93% and 68%, respectively. The result with Mus musculus [10] was Active. Also, the remaining at 0.5 h in data set [11] amounted to 2.46%; in data set [13], 30.2%. In the data set with Mus musculus [14], the survival at 10 mg/kg is 74%. Moreover, in data set [15], the thermodynamic solubility came out at 162 µg/mL (≈ 387 µM).

Consider `CC1(C)Oc2cc(O)ccc2C2C1=CCn1c(=O)n(-c3ccccc3)c(=O)n12` (stereo unspecified), for which the inhibition entry (in [1]; in the data set filed under Mus musculus [2]; in the data set filed under Mus musculus [5]; in [8]; in data set [9]; in the data set filed under Mus musculus [16]) was “Active” each time. Besides, the result in the data set on Mus musculus [18], in the data set on Mus musculus [10] and with Mus musculus [19] was Active. Moreover, the viability at 24 h, 10 µM in [4] was 105%. Also, the inhibition result in data set [6] was “Dose-dependent effect”; in data set [7], 87%; in data set [12], 43%. Also, the results for the remaining at 0.5 h in [11] and in data set [13] were 0.41% and 0.82%, respectively. Also, the survival at 10 mg/kg in the data set with Mus musculus [14] was found to be 45%. For the same compound, the thermodynamic solubility in data set [15] was determined as 23.5 µg/mL (≈ 62.3 µM).
